{
  "source": "ChEMBL document CHEMBL1914406",
  "about": "“Inhibitory effect of novel 5-O-acyl juglones on mammalian DNA polymerase activity, cancer cell growth and inflammatory response” (Bioorg Med Chem, 2011)",
  "test_system": "RAW264.7",
  "assay": "Antiinflammatory activity in mouse RAW264.7 cells assessed as inhibition of LPS-induced TNFalpha secretion at 5 uM treated 30 mins before LPS challenge measured after 24 hrs by ELISA",
  "type": "functional, cell-based",
  "procedure,_shortened": "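RAW264.7 cells in MEM with 4.5 g/L glucose, 10% FCS, 5 mM L-glutamine, at 37 °C in 5% CO2. Seeded at 5 × 10⁴ cells/well and grown 24 h. Compound (final 1 and 5 µM) given 30 min before 100 ng/mL LPS. After 24 h, TNF-α in the medium measured by ELISA, relative to the no-compound value (100%). Mean ± SE, n = 4.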",
  "note": "Activity calls are given as the source filed them. No cut-off for these calls is given here.",
  "data": [
    {"molecule": "CCCCCCCCCCCC(=O)Oc1cccc2c1C(=O)C=CC2=O", "values": [
      {"measurement": "Activity", "result": "Active"}
    ]}
  ]
}
